Results taken from ChEMBL document CHEMBL2375340, “Cytotoxic bisbenzylisoquinoline alkaloids from Stephania epigaea” (J Nat Prod, 2013).

Assays:
Assay type in all cases: functional, cell-based
[1] = system: SW480; assay: Cytotoxicity against human SW480 cells after 48 hrs by MTS assay; settings: SW480, 48 h
Method in brief: (§1)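 Cells kept in RPMI 1640 with 10% FBS and 100 U/mL penicillin/streptomycin, 37 °C, 5% CO2. Seeded at 5 × 10^3/well with test samples at various concentrations for 48 h. MTS (5 mg/mL in PBS) added, 4 h more. Medium partly replaced by 20% SDS overnight to dissolve formazan. Absorbance read at 570 nm. IC50 calculated by Reed and Muench method. Cisplatin served as positive control.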

[2] = system: SMMC-7721; assay: Cytotoxicity against human SMMC7721 cells after 48 hrs by MTS assay; settings: SMMC-7721, 48 h; method in brief: as §1
[3] = system: MCF7; assay: Cytotoxicity against human MCF7 cells after 48 hrs by MTS assay; settings: MCF7, 48 h; method in brief: as §1
[4] = system: HL-60; assay: Cytotoxicity against human HL60 cells after 48 hrs by MTS assay; settings: HL-60, 48 h; method in brief: as §1
[5] = Cytotoxicity against human ECA109 cells after 48 hrs by MTT assay; settings: ECa-109, 48 h
Method in brief: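 Cells grown in RPMI 1640 with 10% FBS and 100 U/mL penicillin/streptomycin, humidified 5% CO2, 37 °C. Plated 5 × 10^3/well, exposed to test samples at various concentrations for 48 h. MTT then added in place of MTS, 4 h further. Formazan dissolved overnight in 20% SDS, A570 measured. IC50 by Reed and Muench method. Tanespimycin (17AAG) was the positive control.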

[6] = system: A549; assay: Cytotoxicity against human A549 cells after 48 hrs by MTS assay; settings: A549, 48 h; method in brief: as §1

COc1ccc2cc1Oc1ccc(cc1)C[C@H]1c3c(cc4c(c3Oc3cc5c(cc3OC)CCN=C5C2)OCO4)CC[N@@+]1(C)[O-]
IC50 [1]: > 10 µM | IC50 [2]: > 10 µM | IC50 [3]: > 10 µM | IC50 [4]: > 10 µM | IC50 [5]: 10 µM | IC50 [6]: > 10 µM

COc1ccc2cc1Oc1ccc(cc1)C[C@H]1c3c(cc4c(c3Oc3cc5c(cc3OC)CCN[C@@H]5C2)OCO4)CCN1C
IC50 [1]: 3.7 µM | IC50 [2]: 4.8 µM | IC50 [3]: 2.3 µM | IC50 [4]: 2.8 µM | IC50 [5]: 3.2 µM | IC50 [6]: 3.7 µM

COc1ccc2cc1Oc1ccc(cc1)C[C@H]1c3c(cc4c(c3Oc3cc5c(cc3OC)CCN(C)[C@@H]5C2)OCO4)CCN1C [CEPHARANTHINE]
IC50 [1]: 4.7 µM | IC50 [2]: 9.9 µM | IC50 [3]: 2.9 µM | IC50 [4]: 9.2 µM | IC50 [5]: > 10 µM | IC50 [6]: 5 µM

COc1ccc2cc1Oc1ccc(cc1)C[C@H]1c3cc(c(OC)cc3CCN1C)Oc1c(O)c(OC)cc3c1[C@H](C2)N(C)CC3 [FANGCHINOLINE]
IC50 [1]: > 10 µM | IC50 [2]: > 10 µM | IC50 [3]: 5 µM | IC50 [4]: > 10 µM | IC50 [5]: > 10 µM | IC50 [6]: > 10 µM

COc1ccc2cc1Oc1ccc(cc1)C[C@H]1c3c(cc(OC)c(O)c3Oc3cc4c(cc3OC)CCN(C)[C@@H]4C2)CCN1C [HOMOAROMOLINE]
IC50 [1]: > 10 µM | IC50 [2]: > 10 µM | IC50 [3]: 9.5 µM | IC50 [4]: > 10 µM | IC50 [5]: > 10 µM | IC50 [6]: > 10 µM

C=CCNC1=C2C[C@@H](C)C[C@H](OC)[C@H](O)[C@@H](C)/C=C(\C)[C@H](OC(N)=O)[C@@H](OC)/C=C\C=C(/C)C(=O)NC(=CC1=O)C2=O [TANESPIMYCIN]
IC50 [5]: 1.1 µM
